According to ChEMBL document CHEMBL1275451, “In vitro susceptibilities of invasive isolates of Candida species: rapid increase in rates of fluconazole susceptible-dose dependent Candida glabrata isolates” (2008):
≈ marks a conversion by molar mass, not a printed value. *1 amine or outer side, *2 acyl side, *3 side chain or, on linkers, in order; H or OH if unused. Where a SMILES comes first, the peptide text is derived from it. Bridges are numbered along the chain shown (N, C = ends). [ ]: non-standard residue; d: D form. The star is where a group is joined. hTyr(3S-OH,4S-OH,3'-OSO3H) = N[C@H](C(=O)O)[C@H](O)[C@@H](O)c1ccc(O)c(OS(=O)(=O)O)c1; pTerphenylCO(4''-OnC5H11) = CCCCCOc1ccc(-c2ccc(-c3ccc(C(=O)*)cc3)cc2)cc1; Orn(4R-OH,5R-OH) = O=C([C@H](C[C@@H](O)[C@@H](O)N[*:3])N[*:1])[*:2]; hTyr(3S-OH,4S-OH) = N[C@H](C(=O)O)[C@H](O)[C@@H](O)c1ccc(O)cc1; Pro(3S-OH,4S-Me) = C[C@H]1CN[C@H](C(=O)O)[C@H]1O; X1 = CCCCCOc1ccc(-c2cc(-c3ccc(C(=O)*)cc3)no2)cc1; Gln(3R-OH) = NC(=O)C[C@@H](O)[C@H](N)C(=O)O; Hyp = O=C(O)[C@@H]1C[C@@H](O)CN1

Key:
Assay type in all cases: functional
[1] = tested on: Candida tropicalis; assay: Antifungal activity against Candida tropicalis after 48 hrs by CLSI method
In short: (§1)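 Broth microdilution MICs were run on invasive clinical Candida isolates under CLSI M27-A2, with incubation at 35°C for 48 h before reading. Control strains were C. parapsilosis ATCC 22019 and C. krusei ATCC 6258. MICs were interpreted under the same guideline to place isolates as susceptible, susceptible-dose dependent or resistant, reported as percentage of isolates per category, with MIC range, MIC50 and MIC90.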

[2] = tested on: Candida albicans; assay: Antifungal activity against Candida albicans after 48 hrs by CLSI method
[3] = tested on: Nakaseomyces glabratus; assay: Antifungal activity against Candida glabrata after 48 hrs by CLSI method
[4] = tested on: Candida parapsilosis; assay: Antifungal activity against Candida parapsilosis after 48 hrs by CLSI method; conditions: Lodderomyces parapsilosis; in short: as §1
[5] = tested on: Meyerozyma guilliermondii; assay: Antifungal activity against Candida guilliermondii after 48 hrs by CLSI method
[6] = tested on: Pichia kudriavzevii; assay: Antifungal activity against Candida krusei after 48 hrs by CLSI method
In short: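 Broth microdilution MICs were run on invasive clinical Candida isolates under CLSI M27-A2, with incubation at 35°C for 48 h before reading. MICs were interpreted under the same guideline to place isolates as susceptible, susceptible-dose dependent or resistant, reported as percentage of isolates per category, with MIC range, MIC50 and MIC90.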

[7] = tested on: Clavispora lusitaniae; assay: Antifungal activity against Candida lusitaniae after 48 hrs by CLSI method
[8] = tested on: Candida albicans; assay: Antifungal activity against Candida albicans assessed as susceptible isolates after 48 hrs by CLSI method; in short: as §1
[9] = tested on: Nakaseomyces glabratus; assay: Antifungal activity against Candida glabrata assessed as susceptible isolates after 48 hrs by CLSI method; in short: as §1
[10] = tested on: Candida tropicalis; assay: Antifungal activity against Candida tropicalis assessed as susceptible isolates after 48 hrs by CLSI method; in short: as §1
[11] = tested on: Candida parapsilosis; assay: Antifungal activity against Candida parapsilosis assessed as susceptible isolates after 48 hrs by CLSI method; in short: as §1
[12] = tested on: Meyerozyma guilliermondii; assay: Antifungal activity against Candida guilliermondii assessed as susceptible isolates after 48 hrs by CLSI method; in short: as §1
[13] = tested on: Pichia kudriavzevii; assay: Antifungal activity against Candida krusei assessed as susceptible isolates after 48 hrs by CLSI method; in short: as §1
[14] = tested on: Clavispora lusitaniae; assay: Antifungal activity against Candida lusitaniae assessed as susceptible isolates after 48 hrs by CLSI method; in short: as §1
[15] = tested on: Candida albicans; assay: Antifungal activity against Candida albicans assessed as resistant isolates after 48 hrs by CLSI method; in short: as §1
[16] = tested on: Nakaseomyces glabratus; assay: Antifungal activity against Candida glabrata assessed as resistant isolates after 48 hrs by CLSI method; in short: as §1
[17] = tested on: Candida tropicalis; assay: Antifungal activity against Candida tropicalis assessed as resistant isolates after 48 hrs by CLSI method; in short: as §1
[18] = tested on: Candida parapsilosis; assay: Antifungal activity against Candida parapsilosis assessed as resistant isolates after 48 hrs by CLSI method; in short: as §1
[19] = tested on: Pichia kudriavzevii; assay: Antifungal activity against Candida krusei assessed as resistant isolates after 48 hrs by CLSI method; in short: as §1
[20] = tested on: Candida albicans; assay: Antifungal activity against Candida albicans assessed as susceptible dose-dependent isolates after 48 hrs by CLSI method; in short: as §1
[21] = tested on: Nakaseomyces glabratus; assay: Antifungal activity against Candida glabrata assessed as susceptible dose-dependent isolates after 48 hrs by CLSI method; in short: as §1
[22] = tested on: Candida tropicalis; assay: Antifungal activity against Candida tropicalis assessed as susceptible dose-dependent isolates after 48 hrs by CLSI method; in short: as §1
[23] = tested on: Candida parapsilosis; assay: Antifungal activity against Candida parapsilosis assessed as susceptible dose-dependent isolates after 48 hrs by CLSI method; in short: as §1
[24] = tested on: Meyerozyma guilliermondii; assay: Antifungal activity against Candida guilliermondii assessed as susceptible dose-dependent isolates after 48 hrs by CLSI method; in short: as §1
[25] = tested on: Pichia kudriavzevii; assay: Antifungal activity against Candida krusei assessed as susceptible dose-dependent isolates after 48 hrs by CLSI method; in short: as §1
[26] = tested on: Clavispora lusitaniae; assay: Antifungal activity against Candida lusitaniae assessed as susceptible dose-dependent isolates after 48 hrs by CLSI method; in short: as §1

Row | Compound | MIC50 [1] [mg/L] | MIC90 [1] [mg/L] | MIC50 [2] [mg/L] | MIC90 [2] [mg/L] | MIC50 [3] [mg/L] | MIC90 [3] [mg/L] | MIC50 [4] [mg/L] | MIC90 [4] [mg/L] | MIC50 [5] [mg/L] | MIC90 [5] [mg/L] | MIC50 [6] [mg/L] | MIC90 [6] [mg/L] | MIC50 [7] [mg/L] | MIC90 [7] [mg/L] | MIC [1] [mg/L] | MIC [2] [mg/L] | Activity [8] [%] | Activity [9] [%] | Activity [10] [%] | Activity [11] [%] | further results
1 | CC[C@H](C)C[C@H](C)CCCCCCCCC(=O)N[C@H]1C[C@@H](O)[C@@H](NCCN)NC(=O)[C@@H]2[C@@H](O)CCN2C(=O)[C@H]([C@H](O)CCN)NC(=O)[C@H]([C@H](O)[C@@H](O)c2ccc(O)cc2)NC(=O)[C@@H]2C[C@@H](O)CN2C(=O)[C@H]([C@@H](C)O)NC1=O [CASPOFUNGIN] | 0.25 (≈ 0.229 µM) | 0.5 (≈ 0.457 µM) | 0.25 (≈ 0.229 µM) | 0.25 (≈ 0.229 µM) | 0.25 (≈ 0.229 µM) | 0.25 (≈ 0.229 µM) | 1 (≈ 0.915 µM) | 2 (≈ 1.83 µM) | 2 (≈ 1.83 µM) | 2 (≈ 1.83 µM) | 1 (≈ 0.915 µM) | 1 (≈ 0.915 µM) | 2 (≈ 1.83 µM) | 2 (≈ 1.83 µM) | – | – | – | – | – | – | –
2 | C[C@@H]1[C@H](O)[C@@H](C)/C=C/C=C/C=C/C=C/C=C/C=C/C=C/[C@H](O[C@@H]2O[C@H](C)[C@@H](O)[C@H](N)[C@@H]2O)C[C@@H]2O[C@](O)(C[C@@H](O)C[C@@H](O)[C@H](O)CC[C@@H](O)C[C@@H](O)CC(=O)O[C@H]1C)C[C@H](O)[C@H]2C(=O)O [AMPHOTERICIN B] | 0.5 (≈ 0.541 µM) | 1 (≈ 1.08 µM) | 1 (≈ 1.08 µM) | 1 (≈ 1.08 µM) | 2 (≈ 2.16 µM) | 2 (≈ 2.16 µM) | – | – | – | – | 2 (≈ 2.16 µM) | 2 (≈ 2.16 µM) | 1 (≈ 1.08 µM) | 1 (≈ 1.08 µM) | 0.5 (≈ 0.541 µM) | 1 (≈ 1.08 µM) | 100 | 47 | 98 | 98 | Activity [12]: 97%; Activity [13]: 5%; Activity [14]: 100%
3 | CC[C@@H]([C@H](C)O)n1ncn(-c2ccc(N3CCN(c4ccc(OC[C@@H]5CO[C@@](Cn6cncn6)(c6ccc(F)cc6F)C5)cc4)CC3)cc2)c1=O [POSACONAZOLE] | 0.06 (≈ 0.0856 µM) | 0.25 (≈ 0.357 µM) | 0.015 (≈ 0.0214 µM) | 0.03 (≈ 0.0428 µM) | 0.5 (≈ 0.713 µM) | 0.5 (≈ 0.713 µM) | 0.03 (≈ 0.0428 µM) | 0.06 (≈ 0.0856 µM) | 0.12 (≈ 0.171 µM) | 0.25 (≈ 0.357 µM) | 0.25 (≈ 0.357 µM) | 0.25 (≈ 0.357 µM) | 0.03 (≈ 0.0428 µM) | 0.03 (≈ 0.0428 µM) | – | 0.015 (≈ 0.0214 µM) | – | – | – | – | MIC [4]: 0.03 mg/L (≈ 0.0428 µM)
4 | CCCCCOc1ccc(-c2ccc(-c3ccc(C(=O)N[C@H]4C[C@@H](O)[C@@H](O)NC(=O)[C@@H]5[C@@H](O)[C@@H](C)CN5C(=O)[C@H]([C@@H](C)O)NC(=O)[C@H]([C@H](O)[C@@H](O)c5ccc(O)cc5)NC(=O)[C@@H]5C[C@@H](O)CN5C(=O)[C@H]([C@@H](C)O)NC4=O)cc3)cc2)cc1 [ANIDULAFUNGIN] ({pTerphenylCO(4''-OnC5H11)}-[Orn(4R-OH,5R-OH)]T[Hyp][hTyr(3S-OH,4S-OH)]T[Pro(3S-OH,4S-Me)]; lactam 1-C) | 0.03 (≈ 0.0263 µM) | 0.06 (≈ 0.0526 µM) | 0.015 (≈ 0.0132 µM) | 0.015 (≈ 0.0132 µM) | 0.03 (≈ 0.0263 µM) | 0.03 (≈ 0.0263 µM) | 1 (≈ 0.877 µM) | 2 (≈ 1.75 µM) | 1 (≈ 0.877 µM) | 2 (≈ 1.75 µM) | 0.12 (≈ 0.105 µM) | 0.25 (≈ 0.219 µM) | 0.06 (≈ 0.0526 µM) | 0.12 (≈ 0.105 µM) | – | 0.015 (≈ 0.0132 µM) | – | – | – | – | –
5 | CCCCCOc1ccc(-c2cc(-c3ccc(C(=O)N[C@H]4C[C@@H](O)[C@@H](O)NC(=O)[C@@H]5[C@@H](O)[C@@H](C)CN5C(=O)[C@H]([C@H](O)CC(N)=O)NC(=O)[C@H]([C@H](O)[C@@H](O)c5ccc(O)c(OS(=O)(=O)O)c5)NC(=O)[C@@H]5C[C@@H](O)CN5C(=O)[C@H]([C@@H](C)O)NC4=O)cc3)no2)cc1 [MICAFUNGIN] (X1-[Orn(4R-OH,5R-OH)]T[Hyp][hTyr(3S-OH,4S-OH,3'-OSO3H)][Gln(3R-OH)][Pro(3S-OH,4S-Me)]; lactam 1-C) | 0.06 (≈ 0.0472 µM) | 0.12 (≈ 0.0945 µM) | 0.007 (≈ 0.00551 µM) | 0.015 (≈ 0.0118 µM) | 0.06 (≈ 0.0472 µM) | 0.06 (≈ 0.0472 µM) | 2 (≈ 1.57 µM) | 2 (≈ 1.57 µM) | 1 (≈ 0.787 µM) | 1 (≈ 0.787 µM) | 0.25 (≈ 0.197 µM) | 0.5 (≈ 0.394 µM) | 0.25 (≈ 0.197 µM) | 0.25 (≈ 0.197 µM) | 0.06 (≈ 0.0472 µM) | 0.007 (≈ 0.00551 µM) | – | – | – | – | MIC [6]: 0.25 mg/L (≈ 0.197 µM)
6 | CCC(C)n1ncn(-c2ccc(N3CCN(c4ccc(OCC5COC(Cn6cncn6)(c6ccc(Cl)cc6Cl)O5)cc4)CC3)cc2)c1=O (centres undefined) [ITRACONAZOLE] | 0.12 (≈ 0.17 µM) | 0.25 (≈ 0.354 µM) | 0.03 (≈ 0.0425 µM) | 0.03 (≈ 0.0425 µM) | 1 (≈ 1.42 µM) | 1 (≈ 1.42 µM) | 0.06 (≈ 0.085 µM) | 0.25 (≈ 0.354 µM) | 0.5 (≈ 0.709 µM) | 0.5 (≈ 0.709 µM) | 0.5 (≈ 0.709 µM) | 0.5 (≈ 0.709 µM) | 0.06 (≈ 0.085 µM) | 0.06 (≈ 0.085 µM) | – | – | 98 | 0 | 65 | 78 | Activity [12]: 6%; Activity [13]: 0%; Activity [14]: 100%; Activity [15]: 0%; Activity [16]: 63%; Activity [17]: 0%; Activity [18]: 0%; Activity [19]: 10%; Activity [20]: 2%; Activity [21]: 37%; Activity [22]: 35%; Activity [23]: 22%; Activity [24]: 88%; Activity [25]: 90%; Activity [26]: 0%
